Laboratory results as given in paper PMC4383680 (Nature, 2015).
“Also recorded” adds a separate entry of the source. Each block holds one molecule with its values, some of them ahead of it. No end group written: not given here.

Assays:
[1] = system: PVN MC4R neurons; test: Firing frequency of PVN MC4R neurons; assay type: cell-based, mouse
How it was run: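 Slices from MC4R-GFP mice, 200 μm, cut at 44–49°, held in oxygenated ACSF at 31 °C. AgRP applied to the bath. Cells held around −50 mV so they fire spontaneously. Firing frequency counted for 3 min before peptide and for 3 min at 7–11 min after, then compared.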

[2] = target: MC4R + Kir7.1 (M125R) in HEK293 cells (Homo sapiens, UniProt P32245); assay type: cell-based
[3] = system: PVN MC4R neurons; test: Voltage clamp; assay type: cell-based, mouse
[4] = system: PVN MC4R neurons; test: Current clamp membrane potential of PVN MC4R neurons, hypothalamic slices; assay type: cell-based, mouse; conditions: for amplitude of α-MSH depolarization at higher concentration of salt: BaCl2 >1 mM, CsCl >2.5 mM; for effect of BaCl2 or CsCl on α-MSH induced depolarization: external, various concentrations
How it was run: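 MC4R-GFP mouse hypothalamic slices, 200 μm, cut at 44–49° to horizontal in near-freezing oxygenated aCSF and kept in oxygenated ACSF at 31 °C. α-MSH (250 nM) bath-applied. Continuous current clamp with membrane potential held at −55 to −60 mV to prevent spontaneous firing. Potential averaged over 3 min before peptide versus a 3 min window 7–11 min after. Zero-ATP internal at pH 7.2, 298 mosmol/kg.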

[5] = target: T1, MC4R (Homo sapiens, UniProt P32245); test: β-arrestin recruitment; assay type: cell-based; conditions: increasing concentrations, PathHunter, 90 min, 37 °C
[6] = system: MC4R - Gαi; test: Coupling of MC4R to Gαi; assay type: cell-based; conditions: Extended Data Fig. 6a–c
[7] = system: inward rectifying K+ (Kir) channels; conditions: at concentrations that block other Kir channels; ref [12]; cited from earlier work
[8] = system: D1 dopamine receptor in PVN neurons; test: D1 receptor mediated depolarization of PVN neurons; assay type: cell-based, mouse; conditions: 5 μM SKF83822
How it was run: (§1)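 Mouse hypothalamic slices, 200 μm, cut at 44–49° from horizontal in oxygenated near-freezing aCSF and transferred to oxygenated ACSF at 31 °C. PVN neurons recorded in whole cell mode. Cells accepted only with holding current ≤30 pA at −70 mV, large rebound spikes, ability to fire, and no blebbing or visible nucleus.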

[9] = system: μ-opioid receptor in PVN MC4R neurons; test: μ-opioid; assay type: cell-based, mouse; conditions: DAMGO 10 μM; for effect on DAMGO response: GTPγS 1.5 mM or gallein 25 μM
How it was run: as §1

[10] = target: 3HA-MC4R (melanocortin-4 receptor) (human) (UniProt P32245)
[11] = target: T1, MC4R; test: Intracellular cAMP / MC4R coupling to Gαs; assay type: cell-based; conditions: Fig. 4a

T1 sequence (P32245 whole entry): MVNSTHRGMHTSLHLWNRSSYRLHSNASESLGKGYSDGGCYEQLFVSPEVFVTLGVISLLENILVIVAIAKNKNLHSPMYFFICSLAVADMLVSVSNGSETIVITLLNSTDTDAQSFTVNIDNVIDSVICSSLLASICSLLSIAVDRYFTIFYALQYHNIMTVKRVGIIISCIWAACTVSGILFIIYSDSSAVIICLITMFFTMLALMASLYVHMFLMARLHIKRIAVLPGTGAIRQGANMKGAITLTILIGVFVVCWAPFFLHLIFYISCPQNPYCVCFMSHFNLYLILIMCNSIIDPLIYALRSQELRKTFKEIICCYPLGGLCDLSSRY
3HA-MC4R (melanocortin-4 receptor) (human), sequence (P32245 whole entry): as above
MC4R + Kir7.1 (M125R) in HEK293 cells, sequence (P32245 whole entry, stated change not applied): as the sequence (P32245 whole entry) above

Molecule: CSCC[C@@H]1NC(=O)[C@H](C)NC(=O)[C@H]([C@@H](C)O)NC(=O)CNC(=O)[C@H](CC(C)C)NC(=O)[C@H](CCCCN)NC(=O)[C@H](CCCNC(=N)N)NC(=O)[C@@H]2CSSC[C@@H]3NC(=O)[C@@H]4CCCN4C(=O)[C@H](C(C)C)NC(=O)[C@H](CCC(N)=O)NC(=O)[C@H](CCC(N)=O)NC(=O)CNC(=O)[C@H](CC(C)C)NC(=O)[C@@H]4CSSC[C@H](NC(=O)[C@H]([C@@H](C)O)NC(=O)[C@H](C)NC(=O)[C@H](CSSC[C@@H](C(=O)N[C@@H](CO)C(=O)N[C@@H](CCCNC(=N)N)C(=O)N[C@H](C(=O)O)[C@@H](C)O)NC(=O)[C@@H]5CCCN5C(=O)[C@H](CC(N)=O)NC1=O)NC(=O)[C@@H]1CCCN1C(=O)[C@H](CC(=O)O)NC(=O)[C@H](CSSC[C@H](NC(=O)[C@H](CCCNC(=N)N)NC(=O)[C@H](CCCNC(=N)N)NC(=O)[C@H](CO)NC(=O)[C@@H](N)CO)C(=O)N[C@@H](C(C)C)C(=O)N[C@@H](CCCNC(=N)N)C(=O)N[C@@H](CC(C)C)C(=O)N[C@@H](Cc1c[nH]cn1)C(=O)N[C@@H](CCC(=O)O)C(=O)N[C@@H](CO)C(=O)N4)NC3=O)C(=O)N[C@@H](Cc1ccc(O)cc1)C(=O)N[C@H]1CSSC[C@H](NC(=O)[C@H](Cc3ccccc3)NC(=O)[C@H](C)NC(=O)[C@H](CC(N)=O)NC(=O)[C@H](Cc3ccccc3)NC(=O)[C@H](Cc3ccccc3)NC(=O)[C@H](CCCNC(=N)N)NC1=O)C(=O)N[C@@H](Cc1ccc(O)cc1)C(=O)N2 [AgRP, Agouti-related protein]
effect on firing activity ([1]; AgRP, cells held around −50 mV): inhibiting their firing activity | duration of increase of Tl+ flux ([2]; low dose AgRP 1 nM, data not shown): up to 24 h | effect on K+ current of PVN MC4R neurons [3]: generates hyperpolarizing current by opening of inward rectifying K^+ channels; also recorded: increases the density of an inward rectifying K^+ current | reversal potential of AgRP-activated current ([3]; AgRP 50 nM, 20 mM external K+): −46.7 +/− 3.0 mV | increase of membrane conductance ([3]; AgRP 50 nM, 20 mM external K+, n=6): 75% | membrane potential response ([4]; 100 nM AgRP, bath application, current clamp, **p<0.01): hyperpolarized PVN MC4R neurons; also recorded: hyperpolarizing response | β-arrestin recruitment [5]: did not appear to; also recorded: without any effect | coupling to Gαi [6]: did not appear to couple the MC4R to the cAMP inhibitory G protein, Gαi

Molecule: [Ba+2].[Cl-].[Cl-] [BaCl2]
amplitude of α-MSH depolarization at higher concentration of salt [4]: increased amplitude | effect of BaCl2 or CsCl on α-MSH induced depolarization ([4]; current clamp): not blocked in higher concentrations; also recorded: persisted | sensitivity of Kir7.1 to external salt [7]: resistant

Molecule: [Cl-].[Cs+] [CsCl]
amplitude of α-MSH depolarization at higher concentration of salt [4]: increased amplitude | effect of BaCl2 or CsCl on α-MSH induced depolarization ([4]; current clamp): not blocked in higher concentrations; also recorded: persisted | sensitivity of Kir7.1 to external salt [7]: resistant

Molecule: Nc1nc2c(ncn2[C@@H]2O[C@H](COP(=O)(O)OP(O)(O)=S)[C@@H](O)[C@H]2O)c(=O)[nH]1 [GDPβS]
effect on α-MSH induced depolarization ([4]; 5 mM GDPβS, intrapipette): fails to block the α-MSH – induced depolarization; also recorded: failed to block α-MSH induced depolarization of PVN MC4R neurons | effect on D1 (SKF83822) mediated depolarization ([8]; 5 mM GDPβS intrapipette): blocks the depolarization and firing activity induced by SKF83822; also recorded: blocked D1 mediated depolarization

Molecule: Nc1nc2c(ncn2[C@@H]2O[C@H](COP(=O)(O)OP(=O)(O)OP(O)(O)=S)[C@@H](O)[C@H]2O)c(=O)[nH]1 [GTPγS]
effect on α-MSH induced firing or depolarization ([4]; GTPγS 1.5 mM, whole cell): ineffective in blocking neuronal firing or depolarization; also recorded: fails to block the depolarization induced by α-MSH | effect on DAMGO response [9]: does block the hyperpolarization induced by μ-opioid agonist

Molecule: CCCCCCCC(=O)OC[C@H](COP(=O)(O)O[C@@H]1[C@H](O)[C@H](O)[C@@H](OP(=O)(O)O)[C@H](OP(=O)(O)O)[C@H]1O)OC(=O)CCCCCCC [PI(4,5)P2 diC8]
effect on α-MSH induced depolarization ([4]; 100 μM PI(4,5)P2 diC8 in zero ATP internal solution): significantly increased the amplitude of the α-MSH induced depolarization; also recorded: potentiated the α-MSH-induced response

Molecule: C=CCN1CCc2c(cc(O)c(O)c2Cl)C(c2cccc(C)c2)C1 (stereo not shown) [SKF83822]
depolarization of PVN neurons by D1 agonist [8]: causes depolarization of PVN neurons; also recorded: depolarized PVN neurons

Molecule: Nc1ncnc2c1ncn2C1CCCO1 (stereo not shown) [SQ22536]
effect on α-MSH induced depolarization ([4]; SQ22536 25 μM, adenylyl cyclase inhibition): fails to block depolarizing effects of α-MSH; also recorded: failed to block α-MSH induced depolarization

Molecule: N#CC(=C(/N)Sc1ccccc1N)/C(C#N)=C(/N)Sc1ccccc1N [U0126]
effect on α-MSH induced increase in firing frequency ([1]; U0126 1 μM, whole cell): ineffective in blocking neuronal firing or depolarization; also recorded: fails to block α-MSH -induced increase in firing frequency

Molecule: Cc1ccc(OCC(O)Cn2c(=N)n(Cc3ccccc3)c3ccccc32)cc1 (stereo not shown) [VU573]
inhibition of depolarizing effect of α-MSH ([4]; 15 μM VU573, 250 nM α-MSH): ~ 80%

Molecule: O=[N+]([O-])c1ccc(CN2CCOCCOCCN(Cc3ccc([N+](=O)[O-])cc3)CCOCC2)cc1 [VU590]
effect of Kir blocker on α-MSH induced depolarization ([4]; 250 nM α-MSH, blocker concentration not given): blocked

effect on DAMGO response [9]: blocks the effects of DAMGO
Molecule: O=C1OC2(c3ccccc31)c1ccc(O)c(O)c1Oc1c2ccc(O)c1O [gallein]
effect on α-MSH induced firing or depolarization ([4]; gallein 25 μM, Gβγ blocker): ineffective in blocking neuronal firing or depolarization; also recorded: fails to inhibit α-MSH induced depolarization

Molecule: DAMGO
effect of DAMGO on membrane potential [9]: hyperpolarization

stimulation of Kir7.1 activity, potency [10]: 1.7e-07
Molecule: miniAgRP (AgRP 87-120) (from UniProt O00253 87-120) (peptide)

Molecule: miniAgRP: AgRP analogue, AgRP87-120 (87-122); synthesized, purified and folded by authors (CVRLHESCLGQQVPCCDPCATCYCRFFNAFCYCR; ends and bridges not checked; also: folded, disulfide pairing not given here; UniProt O00253 87-120, looked up, fragment)
coupling of MC4R to Kir7.1 ([2]; Fig. 4b): lost its ability to couple MC4R to Kir7.1 | potency in inhibition of MC4R coupling to Gαs [11]: retains normal affinity for MC4R, and potency in inhibition of MC4R coupling to Gαs

stimulation of Kir7.1 activity, potency [10]: 3.6e-09
Molecule: SSRRCVRLHESCLGQQVPCCDPCATCYCRFFNAFCYCRKLGTAMNPCSRT (domain or fragment, ends and bridges not checked; cysteine pairing not given here) [wtAgRP (83-132)]
